Laboratory results: ChEMBL document CHEMBL3244198, “Hetacillin (R)- and (S)-sulfoxides. Synthesis and structure-activity relationships” (1978)
In brackets after ≈: the same amount, converted by molar mass.

How the values were obtained:
Format in all cases: functional
Streptococcus pneumoniae = assay: Antibacterial activity against Streptococcus pneumoniae 9585 by two-fold serial dilution technique
Outline: (§1)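 MIC read as µg/mL from twofold serial dilutions of each compound in nutrient broth, tested against the named strain.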

Staphylococcus aureus [1] = assay: Antibacterial activity against penicillin-resistant Staphylococcus aureus 9606 by two-fold serial dilution technique
Outline: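 MIC (µg/mL) was determined by twofold serial dilution in nutrient broth against penicillin-resistant S. aureus 9606.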

Proteus mirabilis = assay: Antibacterial activity against Proteus mirabilis 9900 by two-fold serial dilution technique; outline: as §1
Escherichia coli = assay: Antibacterial activity against Escherichia coli 15119 by two-fold serial dilution technique; outline: as §1
Proteus vulgaris = assay: Antibacterial activity against Proteus vulgaris 9716 by two-fold serial dilution technique; outline: as §1
Streptococcus pyogenes [2] = assay: Antibacterial activity against Streptococcus pyogenes A9604 infected in po dosed mouse assessed as mouse survival administered at 3.5 hrs post-infection measured for 5 days; settings: read-out: PD50
Outline: (§2)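 Mice were challenged intraperitoneally with about 1.3 × 10^3 S. pyogenes A9604 per mouse, diluted in brain heart infusion broth to give a uniform lethal infection. Fourfold compound dilutions were given intramuscularly or orally at 1 and 3.5 h postinfection. Survivors were followed for 5 days. PD50 is the total dose (mg/kg) protecting 50% of mice, calculated by the Spearman-Kärber method.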

Streptococcus pyogenes [3] = assay: Antibacterial activity against Streptococcus pyogenes A9604 infected in mouse assessed as mouse survival administered intramuscularly at 1 hr post-infection measured for 5 days; settings: A9604, im, read-out: PD50; outline: as §2
Staphylococcus aureus [4] = assay: Antibacterial activity against Staphylococcus aureus 9537 by two-fold serial dilution technique; outline: as §1
Streptococcus pyogenes [5] = assay: Antibacterial activity against Streptococcus pyogenes 9604 by two-fold serial dilution technique; outline: as §1

Row | Compound | MIC (Streptococcus pneumoniae) | MIC (Staphylococcus aureus [1]) | MIC (Proteus mirabilis) | MIC (Escherichia coli) | MIC (Proteus vulgaris) | ED50 (Streptococcus pyogenes [2]) | ED50 (Streptococcus pyogenes [3]) | MIC (Staphylococcus aureus [4]) | MIC (Streptococcus pyogenes [5])
1 | CC1(C)S[C@@H]2[C@H](N3C(=O)[C@@H](c4ccccc4)NC3(C)C)C(=O)N2[C@H]1C(=O)O [HETACILLIN] | 0.004 µg/mL (≈ 0.0103 µM) | > 125 µg/mL | 0.13 µg/mL (≈ 0.334 µM) | 1 µg/mL (≈ 2.57 µM) | 0.13 µg/mL (≈ 0.334 µM) | 0.3 mg/kg | 0.2 mg/kg | 0.016 µg/mL (≈ 0.0411 µM) | 0.004 µg/mL (≈ 0.0103 µM)
2 | CC1(C)N=C(c2ccccc2)C(=O)N1[C@@H]1C(=O)N2[C@@H]1[S@+]([O-])C(C)(C)[C@@H]2C(=O)O | 1 µg/mL (≈ 2.48 µM) | > 125 µg/mL | > 125 µg/mL | > 125 µg/mL | > 125 µg/mL |  |  | > 8 µg/mL | 1 µg/mL (≈ 2.48 µM)
3 | CC1(C)N[C@H](c2ccccc2)C(=O)N1[C@@H]1C(=O)N2[C@@H]1[S@@+]([O-])C(C)(C)[C@@H]2C(=O)O | 0.5 µg/mL (≈ 1.23 µM) | > 125 µg/mL | 4 µg/mL (≈ 9.86 µM) | 32 µg/mL (≈ 78.9 µM) | 4 µg/mL (≈ 9.86 µM) | > 25 mg/kg | 9.6 mg/kg | 4 µg/mL (≈ 9.86 µM) | 0.5 µg/mL (≈ 1.23 µM)
4 | CC1(C)N[C@H](c2ccccc2)C(=O)N1[C@@H]1C(=O)N2[C@@H]1[S@+]([O-])C(C)(C)[C@@H]2C(=O)O | 0.13 µg/mL (≈ 0.321 µM) | > 125 µg/mL | 1 µg/mL (≈ 2.47 µM) | 8 µg/mL (≈ 19.7 µM) | 1 µg/mL (≈ 2.47 µM) | 9.4 mg/kg | 3.1 mg/kg | 1 µg/mL (≈ 2.47 µM) | 0.13 µg/mL (≈ 0.321 µM)
